How the values were obtained:
COLO 205 = assay: Cytotoxicity against human COLO205 cells assessed as cell growth at 10 uM after 48 hrs by SRB assay relative to control; assay type: functional; settings: COLO 205, 48 h, read-out: Activity
Summary of the method: (§1)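 NCI Developmental Therapeutics Program 60-cell-line screen at a single dose of 10 μM. Cells incubated with compound for 48 h at 37 °C before viability determination.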

HCT-116 = assay: Cytotoxicity against human HCT116 cells assessed as cell growth at 10 uM after 48 hrs by SRB assay relative to control; assay type: functional; settings: HCT-116, 48 h, read-out: Activity; summary of the method: as §1
NCI-H460 = assay: Cytotoxicity against human NCI-H460 cells assessed as cell growth at 10 uM after 48 hrs by SRB assay relative to control; assay type: functional; settings: NCI-H460, 48 h, read-out: Activity; summary of the method: as §1
UO-31 = assay: Cytotoxicity against human UO31 cells assessed as cell growth at 10 uM after 48 hrs by SRB assay relative to control; assay type: functional; settings: UO-31, 48 h, read-out: Activity
Summary of the method: (§2)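 Single-dose (10 μM) screen run by the NCI Developmental Therapeutics Program on its 60 human cancer cell line panel. Viability was determined after 48 h incubation with the cells at 37 °C.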

Malme-3M = assay: Cytotoxicity against human MALME-3M cells assessed as cell growth at 10 uM after 48 hrs by SRB assay relative to control; assay type: functional; settings: read-out: Activity; summary of the method: as §1
[1] = Binding affinity to GRP78 duplex DNA (unknown origin) at 0.7 mM after 36 hrs by gel shift mobility assay relative to control
Summary of the method: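 Complementary strands (0.57 μM) annealed in 30% sucrose in TAE buffer (89 mM Tris/acetate, 2.5 mM EDTA, […]), incubated 36 h at 37 °C with ligand at 0, 5, 25, 50, 100 equiv per DNA phosphate (0, 0.2, 0.9, 1.9, 3.9 mM). Run on 24% native PAGE. DNA bands visualized by UV-shadowing at 260 nm. K_D taken from the duplex band ratio with versus without ligand.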

SNB-75 = assay: Cytotoxicity against human SNB75 cells assessed as cell growth at 10 uM after 48 hrs by SRB assay relative to control; assay type: functional; settings: SNB-75, 48 h, read-out: Activity; summary of the method: as §2

Which growth at 10 µM (COLO 205) does the source give for `CCCCCCCCCCCCCCCC(=O)O[C@@H]1[C@H](OC(=O)CCCCCCCCCCCCCCC)[C@@H](C(=O)N[C@@H](CCCCN)C(=O)OC)O[C@H]1n1cnc2c(=O)[nH]c(NC(=O)C(C)C)nc21.Cl` here?
Its growth at 10 µM is 101%.

What about the growth at 10 µM (HCT-116) of the same molecule?
The growth at 10 µM was 85.4%.

What about the growth at 10 µM (NCI-H460) of the same molecule?
Its growth at 10 µM is 101%.

And the growth at 10 µM (UO-31)?
The growth at 10 µM was 87.1%.

And the growth at 10 µM (Malme-3M)?
The growth at 10 µM was 98.5%.

And the Activity [1]?
The Activity was 50%.

What about the growth at 10 µM (SNB-75) of the same molecule?
Its growth at 10 µM is 94.1%.
